# Source: ChEMBL document CHEMBL5230163, “Design, synthesis and antibacterial evaluation of a novel class of tetrahydrobenzothiophene derivatives” (2023)
# The source made the active and inactive calls. The rule behind the calls is not given here.
# What was measured:
# Escherichia coli = assay: Antibacterial activity against Escherichia coli ATCC 25922 assessed as inhibition of bacterial growth by standard broth microdilution method; assay type: functional
# Method in brief: (§1)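 Broth microdilution in 96-well plates. Overnight culture (5 μl) moved into 5 ml fresh medium and grown to log phase, then diluted to 2 × 10^6 CFU ml−1. Each well received 100 μl cell suspension plus 100 μl of compound at various concentrations (200 μl final). Read-out was MIC. Run three times.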
# Pseudomonas aeruginosa [1] = assay: Antibacterial activity against Pseudomonas aeruginosa ATCC 27853 assessed as inhibition of bacterial growth by standard broth microdilution method; assay type: functional; method in brief: as §1
# Salmonella [2] = assay: Antibacterial activity against Salmonella ATCC 12022 assessed as inhibition of bacterial growth by standard broth microdilution method; assay type: functional; method in brief: as §1
# Staphylococcus aureus = assay: Antibacterial activity against Staphylococcus aureus ATCC 25923 assessed as inhibition of bacterial growth by standard broth microdilution method; assay type: functional; method in brief: as §1
# Pseudomonas aeruginosa [3] = assay: Antibacterial activity against Pseudomonas aeruginosa ATCC 27853 assessed as inhibition of bacterial growth at 0.5XMIC measured for 24 hrs by time-kill assay; assay type: functional, organism-based
# Salmonella [4] = assay: Antibacterial activity against Salmonella ATCC 12022 assessed as inhibition of bacterial growth at 0.5XMIC measured for 24 hrs by time-kill assay; assay type: functional, organism-based
# Pseudomonas aeruginosa [5] = assay: Antibacterial activity against Pseudomonas aeruginosa ATCC 27853 assessed as reduction in living bacterial cell counts at 1X to 4XMIC measured within 2 hrs by time-kill assay; assay type: functional, organism-based
# Salmonella [6] = assay: Antibacterial activity against Salmonella ATCC 12022 assessed as reduction in living bacterial cell counts at 1X to 4XMIC measured within 2 hrs by time-kill assay; assay type: functional, organism-based
# Pseudomonas aeruginosa [7] = assay: Bacteriostatic activity against Pseudomonas aeruginosa ATCC 27853 at 1X to 4XMIC measured after 2 to 24 hrs by time-kill assay; assay type: functional, organism-based; settings: time 2-24 hrs
# Salmonella [8] = assay: Bacteriostatic activity against Salmonella ATCC 12022 at 1X to 4XMIC measured after 2 to 24 hrs by time-kill assay; assay type: functional, organism-based; settings: time 2-24 hrs
Compound,MIC (Escherichia coli),MIC (Pseudomonas aeruginosa [1]),MIC (Salmonella [2]),MIC (Staphylococcus aureus),Activity (Pseudomonas aeruginosa [3]),Activity (Salmonella [4]),Activity (Pseudomonas aeruginosa [5]),Activity (Salmonella [6]),Activity (Pseudomonas aeruginosa [7]),Activity (Salmonella [8])
CCC1CCc2c(sc(NC(=O)c3ccc(C)cc3C)c2C(=O)O)C1 (stereo unspecified),3.5 µM,1.75 µM,1.75 µM,3.5 µM,,,,,,
CC1CCc2c(sc(NC(=O)c3ccccc3)c2C(=O)O)C1 (stereo unspecified),1.56 µM,1.56 µM,1.56 µM,99.2 µM,,,,,,
CC1CCc2c(sc(NC(=O)c3c(F)cccc3F)c2C(=O)O)C1 (stereo unspecified),11.1 µM,1.4 µM,1.4 µM,1.4 µM,,,,,,
Cc1ccc(C(=O)Nc2sc3c(c2C(=O)O)CCC(C)C3)c(C)c1 (stereo unspecified),5.69 µM,1.43 µM,1.43 µM,1.43 µM,,,,,,
CC1CCc2c(sc(NC(=O)c3ccccc3I)c2C(=O)O)C1 (stereo unspecified),1.11 µM,1 µM,0.54 µM,1.11 µM,inactive,inactive,Active,Active,Active,Active
CCC1CCc2c(sc(NC(=O)c3ccc(Cl)cc3)c2C(=O)O)C1 (stereo unspecified),3.44 µM,3.44 µM,1.72 µM,3.44 µM,,,,,,
CCC1CCc2c(sc(NC(=O)c3ccc(F)cc3F)c2C(=O)O)C1 (stereo unspecified),1.71 µM,1.71 µM,1.71 µM,3.42 µM,,,,,,
CCC1CCc2c(sc(NC(=O)c3ccc([N+](=O)[O-])cc3)c2C(=O)O)C1 (stereo unspecified),6.68 µM,1.67 µM,1.67 µM,6.68 µM,,,,,,
CCC1CCc2c(sc(NC(=O)c3ccccc3)c2C(=O)O)C1 (stereo unspecified),1.49 µM,0.73 µM,0.73 µM,11.8 µM,,,,,,
O=C(O)c1cn(C2CC2)c2cc(N3CCNCC3)c(F)cc2c1=O [CIPROFLOXACIN],1.27 µM,10.1 µM,2.54 µM,,,,,,,
O=C(Nc1sc2c(c1C(=O)O)CCCC2)c1ccc(Cl)cc1,1.46 µM,1.46 µM,1.46 µM,1.46 µM,,,,,,
CC1CCc2c(sc(NC(=O)c3ccc(F)cc3)c2C(=O)O)C1 (stereo unspecified),1.47 µM,0.72 µM,1.47 µM,1.47 µM,,,,,,
CC1CCc2c(sc(NC(=O)c3ccc(F)cc3F)c2C(=O)O)C1 (stereo unspecified),22.2 µM,11.1 µM,11.1 µM,1.4 µM,,,,,,
CC1CCc2c(sc(NC(=O)c3cc(Cl)ccc3F)c2C(=O)O)C1 (stereo unspecified),1.33 µM,1 µM,1.33 µM,2.66 µM,,,,,,
COc1ccc(C(=O)Nc2sc3c(c2C(=O)O)CCC(C)C3)cc1 (stereo unspecified),1.42 µM,45.3 µM,90.6 µM,1.42 µM,,,,,,
CCC1CCc2c(sc(NC(=O)c3ccccc3Cl)c2C(=O)O)C1 (stereo unspecified),1.72 µM,1.72 µM,1.72 µM,1.72 µM,,,,,,
GENTAMICIN,,,,1.27 µM,,,,,,
CCC1CCc2c(sc(NC(=O)c3cc([N+](=O)[O-])cc([N+](=O)[O-])c3)c2C(=O)O)C1 (stereo unspecified),1.49 µM,1.49 µM,1.49 µM,2.98 µM,,,,,,
CCC1CCc2c(sc(NC(=O)c3cccc([N+](=O)[O-])c3F)c2C(=O)O)C1 (stereo unspecified),19.9 µM,0.61 µM,19.9 µM,1.25 µM,,,,,,
Cc1c(C(=O)Nc2sc3c(c2C(=O)O)CCC(C)C3)cccc1[N+](=O)[O-] (stereo unspecified),0.64 µM,1.31 µM,1.31 µM,83.6 µM,,,,,,
CCC1CCc2c(sc(NC(=O)c3ccc(F)cc3)c2C(=O)O)C1 (stereo unspecified),1.8 µM,7.19 µM,7.19 µM,1.8 µM,,,,,,
